Screening data (PubChem)
Rows were chosen to be rich in hits. Some 1.7% of all compounds tested hit in one or more screens of this group.
CSN deneddyl inh: inhibitors of CSN-mediated cullin deneddylation, primary screen, biochemical, fluorescence polarization, uHTS; AID 651999, 2013; Purified CSN, SCF-Nedd8-OG deneddylation; COP9 signalosome complex subunit 5 (Homo sapiens), Q92905; 0.38% of 360,000 active; inhibition, % at 12.5 µM;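 active = pattern-corrected inhibition above about 35%, with an unprinted fluorescence ratio check between 0.5 and 1.5, limit read from the data, passing the limit was not always enough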;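 also: 0% = enzyme with substrate and 100% = substrate without enzyme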
Target sequence (Q92905 whole entry, looked up, one chain of several): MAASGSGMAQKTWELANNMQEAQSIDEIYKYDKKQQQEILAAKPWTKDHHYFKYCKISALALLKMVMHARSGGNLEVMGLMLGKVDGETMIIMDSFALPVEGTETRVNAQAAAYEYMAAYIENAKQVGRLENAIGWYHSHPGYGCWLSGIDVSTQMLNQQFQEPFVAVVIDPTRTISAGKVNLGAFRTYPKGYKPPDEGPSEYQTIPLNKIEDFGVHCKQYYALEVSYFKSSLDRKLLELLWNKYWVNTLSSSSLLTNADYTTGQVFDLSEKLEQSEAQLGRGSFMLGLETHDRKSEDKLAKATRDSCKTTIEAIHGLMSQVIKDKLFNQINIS
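Material: human Csn5 produced in HEK293T cells; Input: enzyme 0.24 nM; Reagent: SCFSkp2-Nedd8OG substrate at 10 nM final; Dosing: 12.5 µM compound; Incubation: 90 min reaction at room temperature; Detection: fluorescence polarization of the substrate; Evaluation: % inhibition of substrate cleavage by Csn5; Control set: substrate-only high control, full reaction low control.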
TPT1 inhibitor: Candida albicans TPT1 enzyme inhibitors, primary screen, biochemical, fluorescence polarization. 0.81% of 300,000 active. inhibition, % at 5 µM. recombinant caTPT1, FP RNA substrate dephosphorylation;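 active = inhibition above the mean of all tested compounds plus 3 SD, set per screening campaign, cut at about 24% in these data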;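 also: plate controls were DMSO alone for no effect and ferristatin control at 100 nM for full effect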
Rpn11 inh: Rpn11 (PSMD14) deubiquitinase inhibitors, primary screen, biochemical, fluorescence polarization, uHTS. inhibition, % at 20 µM. human 26S proteasome, Ub4-pepOG fluorescence polarization; 20S core pre-blocked with epoxomicin. 0.59% of 360,000 active. 26S proteasome non-ATPase regulatory subunit 14 (Homo sapiens), O00487. AID 588493, 2011;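 active = inhibition at 20 µM, scaled to each plate's controls, above about 33%, limit read from the data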
Target sequence (O00487 whole entry, looked up): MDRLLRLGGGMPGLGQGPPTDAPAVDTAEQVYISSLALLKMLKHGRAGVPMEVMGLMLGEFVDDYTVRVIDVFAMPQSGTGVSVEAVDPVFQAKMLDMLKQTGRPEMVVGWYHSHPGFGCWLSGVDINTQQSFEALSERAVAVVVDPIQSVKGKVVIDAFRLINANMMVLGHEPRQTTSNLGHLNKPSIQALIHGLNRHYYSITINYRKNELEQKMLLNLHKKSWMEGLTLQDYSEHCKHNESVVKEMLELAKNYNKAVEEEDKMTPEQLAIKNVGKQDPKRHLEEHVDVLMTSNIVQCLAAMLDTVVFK
IDE inh: human IDE inhibitors in live cells, primary screen, fluorescence polarization, HEK cells, FAbetaB substrate; inhibition, % at 5.59 µM; 0.41% of 320,000 active; FAbetaB cleavage;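 active = percent inhibition above the average of all tested compounds plus 3 SD, set per screening campaign, cut at about 16% in these data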;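 also: IDE supplied by intact live HEK cells; FP after avidin binding of uncleaved biotin substrate so inhibition keeps polarization high; 0% = DMSO wells and 100% = 60 µM reference IDE inhibitor Ii1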
HNF4A DNA FP: change in binding of human HNF4A to DNA, primary screen, biochemical, fluorescence polarization, FITC-DNA | activity change, % at 10 µM | 0.3% of 360,000 active | 1 h; in the data active = activity change above about 30%, passing the limit was not always enough
IDE cell activ: human IDE activators in live cells, primary screen, fluorescence polarization, HEK cells, FAbeta-B substrate. 0.073% of 340,000 active. AID 493087, 2011. FAbeta-B cleavage; 0% vehicle, 100% cell-free pure enzyme wells. activation, % at 5.96 µM. Insulin-degrading enzyme (Homo sapiens), P14735;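 active = activation above the mean of all tested compounds plus 3 SD, set per screening campaign, cut at about 17% in these data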
TPT1 inh confirm: Candida albicans TPT1 inhibitors, confirmation, biochemical, fluorescence polarization, triplicate. shares compounds with TPT1 inhibitor. recombinant caTPT1, RNase T1 coupled. inhibition, % at 5 µM. 74% of 2,400 active. AID 2149, 2009;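 active = inhibition above the primary screen limit, the mean inhibition of all tested compounds plus 3 SD, cut at about 25% in these data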
RNase T1 counter: RNase T1 inhibitors, counter-screen for TPT1 inhibitor project, biochemical, fluorescence polarization; RNase T1 cleavage, 1536-well; AID 2153, 2009; inhibition, % at 5 µM; 83% of 2,400 active; shares compounds with TPT1 inhibitor;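 active = inhibition above the solvent-only control well mean plus 3 SD, limit set per screening run, cut at about 23% in these data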;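 also: plate controls were DMSO wells with enzyme for no effect and wells without RNase T1 for full effect; inhibitors block cleavage so intact labeled substrate keeps polarization high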
IDE cell inh cf: human IDE inhibitors in live cells, confirmation, fluorescence polarization, HEK cells, FAbetaB substrate. shares compounds with IDE inh. FAbetaB cleavage. inhibition, % at 5.59 µM. 51% of 1,200 active;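 active = mean inhibition across triplicate wells above the cutoff set by the earlier primary insulin-degrading enzyme screen, cut at about 16% in these data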;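 also: 0% = DMSO wells and 100% = 60 µM reference IDE inhibitor Ii1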
HEK293 tox: cytotoxicity in HEK cells, cytotoxicity control for IDE inhibitor project, cell-based, luminescence. shares compounds with IDE inh. inhibition, % at 5.59 µM. 28% of 1,200 active. HEK293 cytotoxicity, ATP luminescence; in the data active = inhibition above about 22%;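 also: 0% = vehicle wells and 100% = reference cytotoxic drug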
Numbers without * were called inactive; x = no result given.

SMILES | CSN deneddyl inh | TPT1 inhibitor | Rpn11 inh | IDE inh | HNF4A DNA FP | IDE cell activ | TPT1 inh confirm | RNase T1 counter | IDE cell inh cf | HEK293 tox
CCN1/C(=C\C=C(C(C)=O)C(C)=O)Sc2ccccc21 | 130 | 196* | x | 35* | 192 | -53 | 167* | 157* | 50* | 9
COc1cc(/C=C(\C#N)c2ccccn2)cc(OC)c1O | 12 | 56* | x | 160* | 4 | -166 | 72* | 76* | 52* | 17
COc1ccc(-c2ccc(N3C(c4cc(OC)cc(OC)c4)=Cc4ccc(OC)cc4C3CC(C)=O)cc2)cc1 (stereo not given) | -1 | x | x | x | 7 | x | x | x | x | x
COc1ccc(/C=C/C(=O)C2C(=O)C=C(C)OC2=O)cc1O (stereo not given) | 4 | 25* | -2 | 28* | 0 | -12 | 18 | 30* | 9 | 20
CCn1c2ccccc2c2cc(N)ccc21 | 36* | 26* | x | -7 | 36 | -2 | 28* | 40* | x | x
O=C(COc1ccccc1)NCC(=O)N/N=C/c1cc(Br)ccc1OCc1ccccc1 | 0 | 3 | -8 | 14 | 5 | -6 | x | x | x | x
O=c1[nH]cnc2sc3c(c12)CCN(Cc1ccccc1)C3 | 8 | 3 | -28 | 4 | -4 | 5 | x | x | x | x
CN(C)c1ccc(/C=C/C(=O)c2c(O)c3ccccc3oc2=O)cc1 | 95 | 55* | x | 25* | 21 | -71 | 70* | 80* | 36* | 5
O=C(C1=NN(c2ccccc2)C2C(=O)N(c3cccc(Cl)c3)C(=O)C12)c1ccccc1 (stereo not given) | 6 | 33* | -31 | 31* | 10 | -23 | 37* | 51* | 28* | 11
CCOCCCNc1nc2c(C)cccn2c(=O)c1/C=C1\SC(=S)N(C(C)CC)C1=O (stereo not given) | -78 | 135* | x | 17* | 8 | -4 | 157* | 145* | 80* | 9
CN1/C(=C\C=C(/C#N)C(=O)Nc2ccccc2F)C(C)(C)c2ccccc21 | 123 | 123* | x | 25* | 102 | -44 | 95* | 93* | 35* | 14
CC1(C(=O)NCC2CCOCC2)Cc2c(-c3cccc(C(F)(F)F)c3)ccnc2O1 (stereo not given) | 5 | x | 0 | x | 2 | x | x | x | x | x
Cc1sc2nc(CSC(C)C(=O)Nc3ccc(C(N)=O)cc3)[nH]c(=O)c2c1C (stereo not given) | 10 | 8 | 16 | -1 | 9 | 3 | x | x | x | x
Cc1ccc2nc(/C(C#N)=C\c3ccc(N4CCOCC4)o3)[nH]c2c1 | -10 | 139* | x | 48* | 136 | -139 | 149* | 136* | 26* | 27*
C[C@@H]1CN([C@@H](C)CO)C(=O)CCCn2nncc2CO[C@H]1CN(C)Cc1ccc2c(c1)OCCO2 | 7 | x | -1 | x | 2 | x | x | x | x | x
CCCCCCN1C=CC(=C/C=C(\C#N)C(=O)OCC)C=C1 | 56 | 176* | x | 165* | 196 | -114 | 193* | 173* | 121* | 21
COc1cc(/C=C2\SC(=O)N(CC(=O)Nc3ccccc3F)C2=O)cc(Cl)c1O | 11 | 67* | 25 | 48* | 3 | -138 | 81* | 68* | 96* | 17
C[n+]1cc(C(=O)N2CCCCC2)ccc1/C=C/c1c[nH]c2ccccc12 | 149 | 132* | x | 27* | 147 | -38 | 109* | 109* | 40* | 14
Cc1ccc(F)cc1C(=O)N1CCCCC1c1cc(C(=O)NC(C)C)no1 (stereo not given) | -1 | x | -1 | x | -3 | x | x | x | x | x
CC(O)(c1cccc(F)c1)c1nc(-c2cccc3cccnc23)cs1 (stereo not given) | 4 | x | -2 | x | -3 | x | x | x | x | x
COC(=O)c1ccc2c(c1)C(=O)/C(=C/c1ccc(O)cc1)O2 | 14 | 28* | 23 | 55* | 20 | -106 | 20 | 28* | 86* | 21
CC1(C(=O)NS(=O)(=O)c2ccc(C#N)cc2)CCN1C(=O)C1CCCCC1 (stereo not given) | 2 | x | -10 | x | -1 | x | x | x | x | x
COc1ccc(/C=N/NC(=O)c2cccnc2)cc1COc1ccc([N+](=O)[O-])c(C)c1 | 2 | -1 | 5 | -3 | 4 | x | x | x | x | x
CC1(C)Cc2c(sc3[nH]c(=S)n(Cc4ccco4)c(=O)c23)CO1 | 6 | 5 | 0 | -5 | 0 | 3 | x | x | x | x
CCOC(=O)C1=C(c2ccccc2)N=c2s/c(=C\c3ccc(O)cc3)c(=O)n2C1c1cccs1 (stereo not given) | 45* | 31* | x | 23* | 22 | -31 | 53* | 60* | 115* | 41*
SMILES | CSN deneddyl inh | TPT1 inhibitor | Rpn11 inh | IDE inh | HNF4A DNA FP | IDE cell activ | TPT1 inh confirm | RNase T1 counter | IDE cell inh cf | HEK293 tox
Cc1ccc2cc(NC(=O)C3(C)CCN3C(C)C)ccc2n1 (stereo not given) | -2 | x | -4 | x | -2 | x | x | x | x | x
C[C@H]1CN([C@@H](C)CO)C(=O)c2cc(Br)cnc2O[C@@H]1CN(C)S(=O)(=O)c1ccccc1 | -3 | x | -2 | x | -2 | x | x | x | x | x
Cc1[nH]c2ccccc2c1/C=N/NC(=O)c1ccccc1 | -2 | 0 | -9 | 5 | 1 | 3 | x | x | x | x
CCOC(=O)/C(C#N)=C(C)/C=C1\Sc2ccccc2N1CC | -70 | 49* | x | 44* | -33 | -64 | 39* | 50* | 78* | 36*
CCN(CC)CCN(C(=O)c1ccc(Br)s1)c1nc2cc3c(cc2s1)OCCO3 | -1 | -6 | -10 | 4 | 5 | 1 | x | x | x | x
N#C/C(=C\c1ccc(Sc2ccccc2)o1)c1nc2ccccc2[nH]1 | -5 | 51* | 3 | 21* | 11 | -22 | 60* | 70* | 14 | 20
